# Screening results: PubChem BioAssay, several laboratories
# Sampled rows, rich in hits. Any-hit rate of the full collection: about 2.1%.
# H9c2 protect – cardioprotection against H2O2-induced cell death, primary screen, uHTS, H9c2 cells, ATPLite luminescence; H9c2 cardiomyocytes, H2O2 injury protection, 2 h; protection from H2O2 cell death, % at 20 µM; 0.63% of 360,000 active;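 active means compounds giving at least 50% protection of heart cells from peroxide-induced death in the single-dose screen, raw or plate-pattern-corrected value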;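 further: 0% = DMSO wells with peroxide and 100% = DMSO wells without peroxide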
# beta cell repl – inducers of MIN6 beta-cell proliferation, primary screen, ATP luminescence, uHTS. 0.29% of 330,000 active. MIN6 cells proliferation, ATPlite luminescence, 48 h; cells starved in 0.2% serum; 100% = growth in 10% serum. proliferation, % at 10 µM;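 active means compounds whose signal lies at least 3.5 SD above the mean of all wells on their plate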;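 further: 0% = DMSO-treated cells in low-serum medium and 100% = 10% serum control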
# CRFBP-R2 block – antagonists of CRF-BP/CRF-R2 complex, primary screen, cell-based, HEK293, calcium dye fluorescence, uHTS; CRF-induced calcium fluorescence; inhibition, % at 11.8 µM; 0.59% of 350,000 active; AID 588475, 2011;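 active means inhibition of the ligand-induced calcium signal above about 50% at the single tested concentration, limit read from the data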
# iPSC survival up – enhancers of single-cell hiPSC survival, primary screen, ATPlite luminescence | 100% = ROCK inhibitor wells, 0% = DMSO | survival enhancement, % at 20 µM | 0.044% of 360,000 active | AID 602274, 2012; in the data active means survival enhancement above about 18%;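 further: cells exposed to compounds for 16 hours before the ATP read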
# CRFR2-BP ag – agonists of CRF-BP/CRF-R2 complex, primary screen, cell-based, HEK293, calcium dye fluorescence, uHTS; CRF-binding protein / CRF receptor 2 complex (human); calcium dye fluorescence (FLIPR); percent of saturating CRF peptide response; activation, % at 13.2 µM; 0.46% of 350,000 active; AID 588473, 2011;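 active means activation of at least 50%, plus an integration ratio under a set limit after plate pattern correction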;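 further: plate controls were neutral control wells without compound for no effect and CRF at EC100 for full effect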
# UCH37 inh – inhibitors of human UCH37 deubiquitinase, primary screen, biochemical, Ub-AMC cleavage, fluorescence; Ubiquitin carboxyl-terminal hydrolase isozyme L5 (Homo sapiens), Q9Y5K5; purified proteasome/UCH37; inhibition, % (test concentration not listed); 0.33% of 330,000 active; AID 588478, 2011;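 active means mean inhibition over replicate wells above about 20%, limit read from the data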;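 further: 0% = compound-free wells with enzyme and 100% = wells lacking proteasome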
# Target sequence (Q9Y5K5 whole entry, looked up): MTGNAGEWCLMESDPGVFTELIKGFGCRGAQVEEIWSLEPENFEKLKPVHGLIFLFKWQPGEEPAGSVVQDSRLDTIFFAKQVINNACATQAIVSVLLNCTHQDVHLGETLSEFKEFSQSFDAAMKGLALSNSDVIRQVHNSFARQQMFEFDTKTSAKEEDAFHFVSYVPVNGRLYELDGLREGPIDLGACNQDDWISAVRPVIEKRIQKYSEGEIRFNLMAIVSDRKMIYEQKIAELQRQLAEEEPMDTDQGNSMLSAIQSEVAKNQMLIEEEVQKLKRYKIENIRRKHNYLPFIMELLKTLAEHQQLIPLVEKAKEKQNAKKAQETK
#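 Test system – human UCH37 enzyme supplied as purified proteasome complex · Incubation – 30 min preincubation with enzyme, 25 min cleavage at room temperature · Detection – AMC fluorescence from Ub-AMC cleavage, excitation 355 nm, emission 460 nm · Benchmarks – no-proteasome wells (full inhibition) and compound-free wells (no inhibition)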
# Starred values were filed as active, the others as inactive; . = no result given.
SMILES,H9c2 protect,beta cell repl,CRFBP-R2 block,iPSC survival up,CRFR2-BP ag,UCH37 inh
CC1=C(C)CC2(C(=O)NC(=S)NC2=O)C(C)C1 (stereo not drawn),2,.,-140,-1,150*,.
O=C(CSC1c2ccccc2-c2ccccc21)NN=Cc1ccccc1,.,.,.,.,.,3
CN(C)c1ccc(/C=C/[N+](=O)[O-])cc1,14,-6,-118,-3,101*,4
C/C(=C\c1ccc(N(C)C)cc1)[N+](=O)[O-],-17,-6,1,1,6,1
CCN1/C(=C/C=C/C2=[N+](CC)c3ccccc3C2(C)C)C(C)(C)c2ccccc21,-35,.,-43,-3,139*,.
Cn1c(O)c(C=Nc2ccccc2)c(=O)n(C)c1=O,6,-6,-3,0,0,10
C/C(CC(c1ccccc1)c1c(O)c2ccccc2oc1=O)=N\Nc1ccc([N+](=O)[O-])cc1[N+](=O)[O-] (stereo not drawn),-6,-6,4,0,-2,.
Oc1ccc(C[C@H]2NCCc3cc(O)c(O)cc32)cc1O,57*,-4,3,0,0,1
Cc1onc(-c2c(Cl)cccc2Cl)c1C(N)=NOC(=O)N(C)C,.,.,.,.,.,1
CC(C)c1ccc(C(c2c(O)c3ccccc3oc2=O)c2c(O)c3ccccc3oc2=O)cc1,-9,.,64*,2,-3,.
Cc1ccccc1NP(=O)(Oc1ccccc1F)Oc1ccccc1F,73*,0,-14,1,0,2
CC(C)CNC(=O)C1c2ccccc2Oc2ccccc21,8,2,13,1,-1,1
CCN1C(=O)/C(=C/c2ccc3c(c2)CCN3CCCCl)C(=O)NC1=S,4,.,-3,1,0,3
CCCCC(=O)N/N=C/c1c(O)n(CCc2ccccc2)c(=O)[nH]c1=O,18,-1,22,1,1,5
CCCCn1c(O)c(/C=C/C=Nc2ccccc2)c(=O)[nH]c1=O,10,0,-134,1,113*,16
COc1ccccc1CC1C(=NO)C2CCN1CC2 (stereo not drawn),.,.,.,.,.,3
O=c1c2ccccc2nc(-c2ccccc2)n1-n1cccc1,25,1,4,1,-3,24*
CN1/C(=C\C=C\C2=[N+](C)c3ccc4ccccc4c3C2(C)C)C(C)(C)c2ccccc21,.,-6,.,.,.,.
Oc1c(Br)cc(-c2ccccc2)cc1Br,-13,.,72*,-3,-2,1
CCN1C[C@]2(C)CC[C@H](OC)C34C2[C@H](OC(C)=O)[C@@]2(OCO[C@@]25C[C@H](OC)[C@H]2C[C@]3(O)C5[C@H]2OC)[C@@H]14,.,.,.,.,.,1
O=C(O)CC1OCC=C2CN3CCC45c6ccccc6NC4C1C2CC35 (stereo not drawn),0,1,-11,0,3,.
CC1Oc2cc3c(-c4c(O)cc(O)c5c(O)c6c(cc45)OC(C)C(C)C6=O)c(O)cc(O)c3c(O)c2C(=O)C1C (stereo not drawn),-18,-6,2,-4,-1,40*
OCCN(CC#CC(O)(c1ccccc1)C1CCCC1)CCO (stereo not drawn),1,-2,11,4,-2,32*
O=c1oc2ccccc2c(O)c1C(c1ccc([N+](=O)[O-])cc1)c1c(O)c2ccccc2oc1=O,-2,.,82*,1,21,7
O=C(O)C(O)(c1ccccc1)C1CCCCC1 (stereo not drawn),2,0,1,0,0,1
CNC(=O)ON=Cc1nn(C(=O)C(C)(C)C)cc1Br,.,.,.,.,.,3
COC(=O)C1=C(c2cccc(C#N)c2)C[C@@H]2CC[C@H]1N2C(=O)NCCOc1ccccc1,9,3,-4,-1,0,0
O=c1c2ccccc2nc(-c2ccccc2)n1-c1ccccc1,7,-1,-13,0,2,-1
Cn1c(O)c(/C=C/C=Nc2ccccc2)c(=O)n(C)c1=O,23,2,-63,3,85*,8
